This note sets out measurements from ChEMBL document CHEMBL1135707, “Identification of potent and selective mechanism-based inhibitors of the cysteine protease cruzain using solid-phase parallel synthesis” (J Med Chem, 2002).

Structures are written as SMILES. In brackets after ≈: the same amount, converted by molar mass.

In one data set the target is Cruzipain (Trypanosoma cruzi, UniProt P25779). Briefly: Inhibitory activity against cruzain, the major cysteine protease found in Trypanosoma cruzi. In a few lines: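 Enzyme and inhibitor (in DMSO) preincubated 5 min before substrate addition. Read at ex 355/em 450 nm at four time points in the linear region. Activity taken against no-inhibitor controls, run in duplicate. Ki obtained from Williams–Morrison tight-binding fit.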

A further data set concerns the target Procathepsin L (Homo sapiens, UniProt P07711). Description: Inhibitory activity against human Cathepsin L. An outline of the steps: (§1)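 Buffer was 0.25 M sodium acetate pH 5.5 with 2 mM EDTA, 0.015% Brij-35 and 1 mM DTT. 5 min enzyme–inhibitor preincubation, ex 355/em 450 nm, duplicate wells. Ki obtained from Williams–Morrison fit.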
In a further data set the target is Cathepsin B (Homo sapiens, UniProt P07858). Briefly: Inhibitory activity against human Cathepsin B. An outline of the steps:
as §1

Data set [1] can be described thus: Aqueous solubility using UV analysis. The format is physicochemical. An outline of the steps: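 Solubility measured by an outside lab after 2 h preincubation of inhibitor in pH 7.4 aqueous buffer at 37 °C. Quantitated by UV absorbance at 211 nm.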

Sequence of Cruzipain (P25779 whole entry): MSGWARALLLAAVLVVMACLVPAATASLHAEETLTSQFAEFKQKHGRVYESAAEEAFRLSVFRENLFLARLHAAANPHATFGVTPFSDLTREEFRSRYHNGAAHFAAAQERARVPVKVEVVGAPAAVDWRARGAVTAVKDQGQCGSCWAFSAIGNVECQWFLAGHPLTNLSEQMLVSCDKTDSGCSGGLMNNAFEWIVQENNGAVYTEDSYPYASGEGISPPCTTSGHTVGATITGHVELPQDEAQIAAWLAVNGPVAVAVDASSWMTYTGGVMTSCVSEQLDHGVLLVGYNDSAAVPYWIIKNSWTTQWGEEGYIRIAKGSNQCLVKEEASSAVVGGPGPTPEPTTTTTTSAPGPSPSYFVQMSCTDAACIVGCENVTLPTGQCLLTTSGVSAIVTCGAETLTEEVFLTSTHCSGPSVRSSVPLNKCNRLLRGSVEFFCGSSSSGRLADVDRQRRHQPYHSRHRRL
Sequence of Procathepsin L (P07711 whole entry): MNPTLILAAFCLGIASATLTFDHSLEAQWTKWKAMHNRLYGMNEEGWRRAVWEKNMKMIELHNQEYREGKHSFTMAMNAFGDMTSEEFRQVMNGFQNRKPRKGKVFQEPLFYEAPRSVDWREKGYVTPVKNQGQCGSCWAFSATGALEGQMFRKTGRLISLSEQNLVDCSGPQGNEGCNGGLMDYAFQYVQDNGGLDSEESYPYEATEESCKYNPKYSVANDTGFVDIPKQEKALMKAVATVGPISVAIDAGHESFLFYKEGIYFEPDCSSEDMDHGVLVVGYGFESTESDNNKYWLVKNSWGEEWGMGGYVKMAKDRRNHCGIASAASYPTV

For the compound `O=C(N[C@@H](Cc1ccccc1)C(=O)N[C@@H](Cc1ccccc1)C(=O)CSCCc1ccccc1)OCc1ccccc1`, affinity at Cruzipain was put at a Ki of 4.2 nM.
Turning to `O=C(N[C@@H](Cc1ccccc1)C(=O)N[C@@H](Cc1ccccc1)C(=O)CSCCCc1ccccc1)OCc1ccccc1`, the Ki (as a rule, a dissociation constant, usually derived from enzyme kinetics or from competition with a known ligand) was 2.8 nM on Procathepsin L, 45.4 nM on Cathepsin B and 2 nM at Cruzipain.
In the case of `CC(C)CCSCC(=O)[C@H](Cc1ccccc1)NC(=O)[C@H](Cc1ccccc1)NC(=O)OCc1ccccc1`, the affinity at Cruzipain, expressed as Ki, was 30.1 nM. This counts as double-digit nanomolar.
Consider `O=C(N[C@@H](Cc1ccccc1)C(=O)N[C@@H](Cc1ccccc1)C(=O)CSCCCc1ccccc1)OCc1cccnc1`, for which, at Cruzipain, affinity was put at a Ki of 5.5 nM.
As for `CCOC(=O)CCSCC(=O)[C@H](Cc1ccccc1)NC(=O)[C@H](CC(C)C)NC(=O)N1CCOCC1`, affinity at Cruzipain was put at a Ki of 69.6 nM.
On to `CC(C)(C)SCC(=O)[C@H](Cc1ccccc1)NC(=O)[C@H](Cc1ccccc1)NC(=O)OCc1cccnc1`, for which the solubility (usually the concentration that dissolves in the medium under given conditions) in data set [1] came out at 288 µM (≈ 154 µg/mL). For the same compound, at Cruzipain, the Ki came to 4.6 nM.
In turn, `CCOC(=O)CCSCC(=O)[C@H](Cc1ccccc1)NC(=O)[C@H](Cc1ccccc1)NC(=O)OCc1ccccn1` came in with a Ki on Cruzipain of 30.4 nM.
For `O=C(N[C@@H](Cc1ccccc1)C(=O)N[C@@H](Cc1ccccc1)C(=O)CSC1CCCC1)OCc1ccccc1`, the Ki on Cruzipain came to 34.3 nM.
On Cruzipain, `CC(C)C[C@H](NC(=O)N1CCOCC1)C(=O)N[C@@H](Cc1ccccc1)C(=O)CSCCCc1ccccc1` returned a Ki of 131 nM.
As for `CC(C)C[C@H](NC(=O)OCc1ccccc1)C(=O)N[C@@H](Cc1ccccc1)C(=O)CSC(C)(C)C`, the Ki on Procathepsin L amounted to 7.9 nM; at Cathepsin B it was 112 nM; on Cruzipain, 1.3 nM.
With `CCOC(=O)C(C)SCC(=O)[C@H](Cc1ccccc1)NC(=O)[C@H](Cc1ccccc1)NC(=O)OCc1ccccc1` (some centres undefined), the Ki on Cruzipain turned out to be 37 nM.
Turning to `CC(C)(C)SCC(=O)[C@H](CCc1ccccc1)NC(=O)[C@H](Cc1ccccc1)NC(=O)OCc1cccnc1`, the Ki on Procathepsin L came out at 9.6 nM; at Cathepsin B it was 600 nM; on Cruzipain, 1.4 nM.
Turning to `CC(C)C[C@H](NC(=O)N1CCOCC1)C(=O)N[C@@H](Cc1ccccc1)C(=O)CSC(C)(C)C`, the inhibitory constant (Ki) at Cruzipain was found to be 59.7 nM.
Compound `CCOC(=O)CCSCC(=O)[C@H](Cc1ccccc1)NC(=O)[C@H](Cc1ccccc1)NC(=O)N1CCOCC1` registered a Ki at Cruzipain of 59.1 nM.
At Cruzipain, `CCOC(=O)CCSCC(=O)[C@H](Cc1ccccc1)NC(=O)[C@H](Cc1ccccc1)NC(=O)OCc1cccnc1` registered a Ki of 22.7 nM.
The compound `CCC(C)SCC(=O)[C@H](Cc1ccccc1)NC(=O)[C@H](Cc1ccccc1)NC(=O)OCc1ccccc1` (some centres undefined) gave a Ki at Cruzipain of 5.8 nM. This Ki lies about 3.9-fold lower than the previous one.
In the case of `O=C(N[C@@H](Cc1ccccc1)C(=O)N[C@@H](Cc1ccccc1)C(=O)CSC1CCCCC1)OCc1ccccc1`, affinity on Cruzipain was put at a Ki of 7.5 nM.
At Cruzipain, `CC(C)(C)CC(C)(CC(C)(C)C)SCC(=O)[C@H](Cc1ccccc1)NC(=O)[C@H](Cc1ccccc1)NC(=O)OCc1ccccc1` displayed an inhibitory constant (Ki) of 5 nM. Compared with the last compound, the Ki is about 1.5-fold lower.
Take `CC(C)(C)SCC(=O)[C@H](Cc1ccccc1)NC(=O)[C@H](Cc1ccccc1)NC(=O)OCc1ccccc1`: the solubility in data set [1] is 70 µM (≈ 37.3 µg/mL). Further, the Ki at Procathepsin L stood at 1.7 nM; on Cathepsin B, 45 nM; on Cruzipain, 2.5 nM.
Consider `CCOC(=O)CCSCC(=O)[C@H](Cc1ccccc1)NC(=O)[C@H](CC(C)C)NC(=O)OCc1ccccc1`, for which the affinity on Cruzipain corresponds to a Ki of 8 nM.
On to `CCOC(=O)CCSCC(=O)[C@H](Cc1ccccc1)NC(=O)[C@H](Cc1ccccc1)NC(=O)OCc1ccccc1`, for which the Ki at Procathepsin L was 1.5 nM; at Cathepsin B, 42.7 nM; at Cruzipain, 2.9 nM.
Consider `CC(C)(C)SCC(=O)[C@H](Cc1ccccc1)NC(=O)[C@H](Cc1ccccc1)NC(=O)N1CCOCC1`, for which, at Cruzipain, the Ki is 54.6 nM. This counts as double-digit nanomolar.
Regarding `CC(C)C[C@H](NC(=O)OCc1ccccc1)C(=O)N[C@@H](Cc1ccccc1)C(=O)CSCCCc1ccccc1`, the Ki on Procathepsin L was 4.7 nM; at Cathepsin B, 136 nM; on Cruzipain it was 1 nM.
On Cruzipain, `CC(C)SCC(=O)[C@H](Cc1ccccc1)NC(=O)[C@H](Cc1ccccc1)NC(=O)OCc1ccccc1` returned a Ki of 4.6 nM.
Compound `CC(C)C[C@H](NC(=O)OCc1ccccc1)C(=O)N[C@@H](Cc1ccccc1)C(=O)CSC(C)C` returned a Ki at Cruzipain of 7.8 nM.
Same read-out and setting: as for `COc1ccc(CSCC(=O)[C@H](Cc2ccccc2)NC(=O)[C@H](Cc2ccccc2)NC(=O)OCc2ccccc2)cc1`, the figure is 32.4 nM.
As for `CC(C)C[C@H](NC(=O)OCc1cccnc1)C(=O)N[C@@H](CCc1ccccc1)C(=O)CSCCCc1ccccc1`, the Ki was 144 nM at Procathepsin L, 1700 nM at Cathepsin B and 1.1 nM at Cruzipain.
`O=C(N[C@@H](Cc1ccccc1)C(=O)N[C@@H](Cc1ccccc1)C(=O)CSCc1ccccc1)OCc1ccccc1` had a Ki on Cruzipain of 44 nM.
Consider `CC(C)(C)c1ccc(CSCC(=O)[C@H](Cc2ccccc2)NC(=O)[C@H](Cc2ccccc2)NC(=O)OCc2ccccc2)cc1`, for which the Ki on Cruzipain turned out to be 22 nM.
The same measure, in the same setting: with `CC(C)(C)CC(C)(C)SCC(=O)[C@H](Cc1ccccc1)NC(=O)[C@H](Cc1ccccc1)NC(=O)OCc1ccccc1` the figure was 10.4 nM.
As for `CC(C)C[C@H](NC(=O)OCc1ccccn1)C(=O)N[C@@H](Cc1ccccc1)C(=O)CSC(C)(C)C`, the Ki on Cruzipain was determined as 13.8 nM. This Ki and that of the compound before are within 1.5-fold of each other.
Still for that read-out and setting: as for `CCOC(=O)CSCC(=O)[C@H](Cc1ccccc1)NC(=O)[C@H](Cc1ccccc1)NC(=O)OCc1ccccc1`, the figure is 31.2 nM; as for `O=C(CSCCCc1ccccc1)[C@H](Cc1ccccc1)NC(=O)[C@H](Cc1ccccc1)NC(=O)N1CCOCC1`, 216 nM; as for `O=C(N[C@@H](Cc1ccccc1)C(=O)N[C@@H](Cc1ccccc1)C(=O)CSCc1ccc(Cl)cc1)OCc1ccccc1`, 82.7 nM.
For the compound `CC(C)C[C@H](NC(=O)OCc1cccnc1)C(=O)N[C@@H](Cc1ccccc1)C(=O)CSC(C)(C)C`, the concentration in solution in data set [1] (solubility) was 378 µM (≈ 189 µg/mL). This compound returned a Ki at Cruzipain of 4.8 nM.
On Cruzipain, `CNC(=O)CSCC(=O)[C@H](Cc1ccccc1)NC(=O)[C@H](Cc1ccccc1)NC(=O)OCc1ccccc1` gave a Ki of 15 nM.
`CC(C)C[C@H](NC(=O)OCc1cccnc1)C(=O)N[C@@H](CCc1ccccc1)C(=O)CSC(C)(C)C`: the Ki turned out to be 44 nM on Procathepsin L, 1300 nM at Cathepsin B and 2 nM at Cruzipain.
In the case of `CC(=O)NCCSCC(=O)[C@H](Cc1ccccc1)NC(=O)[C@H](Cc1ccccc1)NC(=O)OCc1ccccc1`, the Ki at Cruzipain amounted to 34.3 nM.
On to `CC(C)C[C@H](NC(=O)OCc1ccncc1)C(=O)N[C@@H](Cc1ccccc1)C(=O)CSC(C)(C)C`, for which the Ki at Procathepsin L worked out at 28.8 nM; at Cathepsin B, 4800 nM; at Cruzipain it was 14.1 nM.
For `O=C(N[C@@H](Cc1ccccc1)C(=O)N[C@@H](CCc1ccccc1)C(=O)CSCCCc1ccccc1)OCc1cccnc1` (stereo in doubt; 16d), affinity at Cruzipain was put at a Ki of 5.4 nM. This counts as single-digit nanomolar.
For `O=C(N[C@@H](Cc1ccccc1)C(=O)N[C@@H](CCc1ccccc1)C(=O)CSCCCc1ccccc1)OCc1cccnc1` (stereo in doubt; 16e), the Ki amounted to 28.8 nM at Procathepsin L, 700 nM at Cathepsin B and 0.9 nM on Cruzipain.
